OXTR potentiate: potentiates the human oxytocin receptor response | P30559 | CHO-OTR cells, Fluo-8 calcium fluorescence, potentiator mode; 0% = oxytocin EC15, 100% = EC100 | activation, % at 3 µM | 0.061% of 320,000 active | AID 2445;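 active means activation above that plate's cutoff, the mean activation of tested compounds plus 3 SD, cut at about 6.6% in these data, passing the limit was not always enough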;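 further: 100% uses oxytocin at 75 nM as the full agonist control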
Target sequence (P30559 whole entry, looked up): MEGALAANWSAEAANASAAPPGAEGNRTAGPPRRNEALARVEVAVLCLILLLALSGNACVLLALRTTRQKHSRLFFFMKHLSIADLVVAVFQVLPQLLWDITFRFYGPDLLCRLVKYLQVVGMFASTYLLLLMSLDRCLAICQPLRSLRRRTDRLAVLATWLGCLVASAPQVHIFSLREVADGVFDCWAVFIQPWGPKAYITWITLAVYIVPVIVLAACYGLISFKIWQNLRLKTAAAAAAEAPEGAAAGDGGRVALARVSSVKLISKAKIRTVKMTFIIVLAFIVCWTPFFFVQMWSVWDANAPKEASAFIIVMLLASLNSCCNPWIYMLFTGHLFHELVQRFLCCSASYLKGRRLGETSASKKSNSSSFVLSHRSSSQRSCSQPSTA
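Assay system: CHO cell line stably expressing human OTR. Reagent: EC15 oxytocin agonist. Dosing: single dose, 3.0 µM nominal final compound concentration. Timing: compound 6 min at room temperature before oxytocin, 100 s read. Signal: kinetic Fluo-8 calcium fluorescence. Controls: oxytocin EC15 low and EC100 high.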
V1aR counter: V1a receptor agonism, counter-screen for OXTR agonists | activation, % at 3 µM | 0.25% of 320,000 active | P37288 | CHO-V1R cells, Fluo-8 calcium fluorescence, agonist mode; 0% DMSO, 100% 3 nM vasopressin;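 active means activation above the mean activation of all tested compounds plus 3 SD, per screening run, cut at about 20% in these data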;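 further: signal is peak over basal fluorescence ratio across a 100 second FLIPR read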
Target sequence (P37288 whole entry, looked up): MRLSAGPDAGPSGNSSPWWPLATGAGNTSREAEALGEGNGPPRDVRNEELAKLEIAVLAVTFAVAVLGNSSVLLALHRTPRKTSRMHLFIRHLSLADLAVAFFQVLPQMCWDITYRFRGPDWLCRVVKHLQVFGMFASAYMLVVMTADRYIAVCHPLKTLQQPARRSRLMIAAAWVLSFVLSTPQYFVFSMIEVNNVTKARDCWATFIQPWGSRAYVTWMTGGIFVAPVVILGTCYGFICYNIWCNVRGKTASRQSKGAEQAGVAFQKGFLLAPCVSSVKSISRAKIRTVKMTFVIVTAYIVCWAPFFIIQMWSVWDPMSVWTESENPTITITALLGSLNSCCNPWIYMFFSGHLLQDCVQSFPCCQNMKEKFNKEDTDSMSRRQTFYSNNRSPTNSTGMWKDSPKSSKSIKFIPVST
OXTR ag: agonists of human oxytocin receptor; P30559; CHO-OTR cells, Fluo-8 calcium fluorescence; normalized: DMSO 0%, oxytocin 100%; activation, % at 3 µM; 0.32% of 320,000 active; AID 2435;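 active means activation above the mean of all tested compounds plus 3 SD, cutoff set per screening run, cut at about 20% in these data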;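 further: peak over basal fluorescence ratio from a 100 s FLIPR kinetic read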
zfTRPN1 agonist: agonists of zebrafish TRPN1 channel. HEK293 zebrafish TRPN1-YFP, Fluo-8 calcium fluorescence; 100% = response to 87 µM carbachol. activation, % at 3 µM. 0.18% of 220,000 active;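 active means activation above its plate's cutoff, the mean activation of test wells on that plate plus 3 SD, cut at about 19% in these data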;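 further: 0% = DMSO alone and 100% = 87 µM carbachol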
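Control set: carbachol 87 µM as high control, DMSO as low control; system: HEK293 stable line with zebrafish TRPN1-YFP; read-out: % activation versus carbachol response; detection: intracellular calcium fluorescence with Fluo-8; doses: single test compound dose, 3 µM nominal, 0.3% DMSO; schedule: dye 1 h 37 °C plus 30 min RT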
TRPML3 ag: activates the human TRPML3 channel; Q8TDD5; HEK293 TRPML3-YFP, Fluo-8 calcium fluorescence; 100% = the carbachol control signal; activation, % at 3 µM; 0.29% of 220,000 active;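 active means activation above its plate's cutoff, the mean activation of the plate's test wells plus 3 SD, cut at about 12% in these data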;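 further: 0% = DMSO only wells and 100% = carbachol wells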
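Material: TRPML3-YFP stable HEK293 cells | Dosing: One concentration, 3 µM nominal, 0.3% DMSO | Timing: 125 s total fluorescence read per well | Technique: Fluo-8 calcium dye fluorescence, ex 470-495, em 515-575 nm | Measure: Percent activation from peak-to-basal fluorescence ratio, scaled between DMSO and carbachol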
TRPN1 ag 2: zebrafish TRPN1 agonism as TRPML3 agonist counter-screen | shares compounds with TRPML3 ag | HEK293 zebrafish TRPN1-YFP, Fluo-8 calcium fluorescence; scaled: carbachol wells 100%, DMSO wells 0% | activation, % at 3 µM | 10% of 310 active | AID 1525;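 active means mean activation over replicates above a set limit taken from the earlier TRPN1 channel primary screen, cut at about 19% in these data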;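 further: 100% = carbachol and 0% = 0.3% DMSO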
TRPML3 confirm: confirmation of human TRPML3 channel agonists; 80% of 310 active; shares compounds with TRPML3 ag; HEK293 TRPML3-YFP, Fluo-8 calcium fluorescence; 100% set by carbachol, 0% by DMSO; activation, % at 3 µM; AID 1526;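 active means activation above a set limit derived from the earlier primary screen, cut at about 12% in these data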
OXTR ag confirm: confirmation of human oxytocin receptor agonists. CHO-OTR cells, Fluo-8 calcium fluorescence, agonist. 20% of 390 active. AID 434963. activation, % at 3 µM. shares compounds with OXTR ag;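 active means mean activation above about 20% derived from the earlier single-dose screen, limit read from the data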;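 further: peak over minimum fluorescence ratio per well during a 100 second FLIPR read; 0% = DMSO alone and 100% = oxytocin high control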
V1aR counter 3x: counter-screen for oxytocin receptor agonists: V1a receptor agonists | shares compounds with OXTR ag | CHO-V1R cells, Fluo-8 calcium fluorescence, agonist | activation, % at 3 µM | 10% of 390 active | AID 434991;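 active means mean activation over triplicate exceeds the hit threshold set in the earlier primary screen, cut at about 20% in these data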;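 further: peak over basal fluorescence ratio within a 100 second read; 0% = DMSO alone and 100% = 3 nM vasopressin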
OXTR pot cf: confirmation of human oxytocin receptor potentiators; shares compounds with OXTR potentiate; CHO-OTR cells, Fluo-8 calcium fluorescence, potentiation; scaled from low-dose to maximal oxytocin; activation, % at 3 µM; AID 434985; 180 tested, under 10 active;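 active means mean percent activation over triplicates above a cutoff set from solvent-only control plates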;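 further: compounds tested in the presence of an EC15 dose of oxytocin; 0% = EC15 oxytocin with DMSO and 100% = EC100 oxytocin with DMSO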
V1aR agonist cf: human V1a receptor agonism, confirmation. shares compounds with V1aR counter. CHO-V1R cells, Fluo-8 calcium fluorescence, agonist. activation, % at 3 µM. 20% of 180 active. AID 434964;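 active means average activation exceeds primary screen hit cutoff, cut at about 21% in these data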;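 further: peak over basal fluorescence ratio during a 100 s FLIPR read; 0% = DMSO only wells and 100% = 3 nM vasopressin wells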
OXTR counter: OXTR agonism, counter-screen for V1R agonists; shares compounds with V1aR counter; CHO-OTR cells, Fluo-8 calcium fluorescence, agonist; activation, % at 3 µM; 10% of 180 active; AID 434969;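 active means mean activation over three repeats above the cutoff from the earlier oxytocin receptor agonist screen, cut at about 20% in these data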;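 further: peak over minimum fluorescence ratio within a 100 second FLIPR read; 0% = DMSO only wells and 100% = oxytocin high control wells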
* = called active by the depositor; . = no result shown. This is a sample that favours compounds with a hit; in the whole collection about 0.55% have one here.

SMILES	OXTR potentiate	V1aR counter	OXTR ag	zfTRPN1 agonist	TRPML3 ag	others
COC(=O)C1=C(c2ccc(F)cc2F)C[C@@H]2CC[C@H]1N2C(=O)NCCOc1ccccc1Cl	-2	-1	-2	.	.
O=C(NCc1ccccc1)c1cccn(Cc2cccc(Cl)c2)c1=O	-4	3	1	.	.
N#CC12CNCC1CN=N2 (stereo not drawn)	-1	-1	0	-1	1
Oc1ccc(C2NCc3ccccc3-n3cccc32)cc1Cl (stereo not drawn)	-23	17	28*	0	1	OXTR ag confirm=10;V1aR counter 3x=2
CCOc1ccc(NC(=O)c2c(O)[nH]c(=O)[nH]c2=O)cc1	-1	0	-1	.	.
CCOC(=O)c1ccc(NC(=O)c2c(O)[nH]c(=O)[nH]c2=O)cc1	-15	1	1	308*	247*
CCCCn1c(=O)c(C(=O)NCc2ccccc2Cl)c(O)c2ccccc21	-23	0	38*	.	.	OXTR ag confirm=0;V1aR counter 3x=1
O=C1NC(=O)N(c2ccc(Cl)cc2)C(=O)/C1=C\c1ccc(Sc2nc3ccccc3[nH]2)o1	-16	36*	29*	22*	12*
CCCCCCn1c(=O)c(C(=O)Nc2ncccc2C)c(O)c2ccccc21	-21	46*	38*	.	.
C#C[C@]1(O)CC[C@H]2[C@@H]3CCC4=Cc5nc6nc7ccccc7n6cc5C[C@]4(C)[C@H]3CC[C@@]21C	0	0	0	.	.
CN(C)c1ccc(/C=C/[N+](=O)[O-])cc1	-6	29*	18	11	6	V1aR agonist cf=38*;OXTR counter=24*
FC(F)(F)c1cccc(C2NCc3ccccc3-n3cccc32)c1 (stereo not drawn)	-21	0	-2	.	.
CCCCCn1c(=O)c(C(=O)Nc2ccccc2C)c(O)c2ccccc21	-6	0	-1	.	.
COc1ccc(Cl)cc1C(=O)C1CCCN(Cc2cnc(C)s2)C1 (stereo not drawn)	-12	1	-1	0	0
O=[N+]([O-])c1ccc(-c2ccccc2)c([As](=O)(O)O)c1	-11	0	0	1	0
COC(=O)C1=C(c2ccc(F)cc2OCc2ccccc2)C[C@@H]2CC[C@H]1N2C(=O)NCCCc1ccccc1	-2	4	3	.	.
CNc1ccc2oc(C[C@H]3O[C@@]4(CC[C@H]3C)O[C@H]([C@H](C)C(=O)c3ccc[nH]3)[C@H](C)C[C@H]4C)nc2c1C(=O)O	-26	15	75*	.	.	OXTR ag confirm=122*;V1aR counter 3x=134*
O=C(COc1ccc(Br)cc1)N1CCN(Cc2c[nH]c3ccccc23)CC1	-24	5	10	1	1
C[C@]12CCC3C(CC[C@H]4C[C@@H](O)CC[C@]34C)C1C[C@@H](Br)[C@H]2O (stereo partly drawn)	-1	2	1	.	.
O=C1CC2OCC=C3CN4CCC56c7cc([N+](=O)[O-])ccc7N1C5C2C3CC46 (stereo not drawn)	4	0	0	-1	0
CC1(C)OC(c2ccccc2)=C/C(=C/C=C2C(=O)NC(=O)NC2=O)O1	-17	22*	11	46*	24*	V1aR agonist cf=37*;OXTR counter=25*
O=C1CCCN1CC#CCN1CCCC1	-12	0	1	3	27*	TRPN1 ag 2=6;TRPML3 confirm=35*
COc1ccc(C2c3c(nc(C)[nH]c3=O)Oc3c2c(=O)oc2ccccc32)cc1 (stereo not drawn)	-10	-2	0	3	1
COc1cc2c(cc1OC)C1[C@H]3C(=CC[C@H]1OC2O)CCN3C (stereo partly drawn)	-3	1	0	.	.
O=C1/C(=C\c2ccccc2)C2OCC=C3CN4CCC56c7ccccc7N1C5C2C3CC46 (stereo not drawn)	-5	14	20*	4	2
SMILES	OXTR potentiate	V1aR counter	OXTR ag	zfTRPN1 agonist	TRPML3 ag	others
CN1CCN(c2ccc(S(C)(=O)=O)cc2[N+](=O)[O-])CC1	-2	0	1	2	1
O=C1NC(=O)C(=Cc2ccc(-c3ccc(F)cc3O)o2)C(=O)N1	10	5	10	.	.
O=C1NC(=O)N(Cc2ccc(F)cc2)C(=O)/C1=C\c1ccoc1	-23	29*	31*	13	9
COc1ccc(C(c2c(O)c3ccccc3oc2=O)c2c(C)n(C)n(-c3ccccc3)c2=O)cc1 (stereo not drawn)	12*	-1	-1	0	0	OXTR pot cf=-10
Cc1nc2cc(C(F)(F)F)ccc2n1C1CCN(Cc2nnnn2Cc2ccc3c(c2)OCO3)CC1	-22	5	5	4	2
CC1(C)CSC(=NCc2ccccc2)N1	-16	14	16	61*	58*
Clc1ccc(C(c2ccc(Cl)cc2)n2cc[n+](CC(OCc3ccc(Cl)cc3Cl)c3ccc(Cl)cc3Cl)c2)cc1 (stereo not drawn)	-16	0	-1	.	.
CCOc1cc2c(cc1OCC)-n1cccc1C(c1ccc(F)c(OC)c1)NC2 (stereo not drawn)	-7	15	22*	.	.	OXTR ag confirm=7;V1aR counter 3x=3
CN1CCN(c2ccc([N+](=O)[O-])c3no[n+]([O-])c23)CC1	-24	28*	19	18	6	V1aR agonist cf=5;OXTR counter=5
CN1/C(=C\C=C2C(=O)NC(=O)NC2=O)C(C)(C)c2ccccc21	-14	32*	25*	42*	17*
O=C(COc1ccc2ccccc2c1)N1CCN(Cc2c[nH]c3ccccc23)CC1	-18	9	24*	1	2	OXTR ag confirm=10;V1aR counter 3x=4
CN1/C(=C\C=C\C2=[N+](C)c3ccc4ccccc4c3C2(C)C)C(C)(C)c2ccccc21	-24	59*	81*	24*	29*
Cc1ccccc1-[n+]1c(-c2ccccc2)cc(-c2ccccc2)cc1-c1ccccc1	-6	0	1	.	.
CCCCn1c(=O)c(C(=O)Nc2ncccc2C)c(O)c2ccccc21	-11	39*	36*	.	.
Cc1nc2cc(C(F)(F)F)ccc2n1C1CCN(Cc2nnnn2Cc2cccs2)CC1	-12	37*	33*	6	4
